A selection: hits, their analogues and other compounds. The true share with any hit is near 1.3%.
Diaphorase act = diaphorase activation or chemical reduction counter-screen. activation factor at 20 µM. Diaphorase/resazurin coupled assay, resorufin fluorescence, 16 min; active compounds read high; 1 = vehicle wells, 0 = NADH-free wells. 0.005% of 190,000 active;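 active means diaphorase activity raised at least twofold by the compound at 20 µM; inactive means activation factor below 2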
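test system = bacterial diaphorase enzyme (C. kluyveri) | quantity = enzyme 0.07 U/mL final | reagent = NADH substrate 0.114 mM plus resazurin dye 0.1 mM, final | incubation = 16 min enzyme reaction, ambient temperature | buffer or medium = HEPES pH 7.4 buffer with MgCl2 and Tween 20 | signal = fluorescence of resorufin, 544 nm excitation, 590 nm emission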
Diaphorase inh = counter-screen for diaphorase-based assays: diaphorase inhibitors and chemical oxidizers | inhibition, % at 20 µM | diaphorase resazurin-to-resorufin fluorescence, NADH, 16 min; bacterial (C. kluyveri) enzyme, not human | AID 1217 | 0.69% of 190,000 active;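 active means primary screen inhibition at 20 µM above a set limit, cut at about 50% in these data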;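 further: plate controls were DMSO with full reaction for no effect and wells lacking NADH for full effect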
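material = Clostridium kluyveri diaphorase enzyme | amount = 0.14 U/mL diaphorase, enzyme working solution | schedule = incubation 16 min, room temperature | detection = fluorescence of resorufin formed from resazurin, Ex 544/Em 590 nm | benchmarks = positive control minus NADH, DMSO neutral control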
G6PDH CS = L. mesenteroides G6PDH inhibition counter-screen; inhibition, % at 5 µM; 0.12% of 200,000 active; AID 1020; Purified L. mesenteroides G6PDH, diaphorase/resazurin coupled fluorescence, 45 min; in the data active means inhibition above about 50%
HKDC1 inhibitor = inhibitors of human hexokinase HKDC1; recombinant HKDC1, G6PDH/diaphorase resazurin coupled fluorescence; Q2TB90; 0.16% of 340,000 active; AID 493160; inhibition, % at 20 µM;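 active means inhibition above about 35% when tested at 20 µM, limit read from the data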;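 further: plate controls were DMSO wells with enzyme for no effect and DMSO wells lacking enzyme for full effect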
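Material – in-house recombinant HK5 (HKDC1) enzyme · Quantity – HKDC1 at 5 µg/mL · Buffer or medium – pH 8.0 Tris buffer with 10 mM MgCl2 · Reagent – glucose with 1 mM ATP · Dosing – single 20 µM dose · Times – reaction time 90 min, room temperature, protected from light · Technique – resorufin fluorescence at 613 nm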
PfG6PD inh = PfG6PD (Plasmodium falciparum) enzyme inhibition. inhibition, % at 20 µM. 0.78% of 350,000 active. PfGluPho enzyme, NADPH resazurin-diaphorase fluorescence;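 active means inhibition reaching at least a set limit at 20 µM in the primary screen, cut at about 59% in these data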;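 further: 0% = DMSO wells with substrate and 100% = DMSO wells lacking glucose-6-phosphate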
PfG6PD confirm = confirmation of Plasmodium falciparum G6PD inhibitors | 34% of 2,400 active | inhibition, % at 20 µM | AID 504753 | recombinant PfGluPho, NADPH-diaphorase-resazurin fluorescence | shares compounds with PfG6PD inh;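 active means inhibition of at least 50% at 20 µM in any single replicate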;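 further: 0% = DMSO with substrate and 100% = DMSO lacking glucose-6-phosphate substrate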
Diaphorase 10uM = diaphorase inhibition or oxidation at 10 uM NADPH; inhibition, % at 20 µM; 39% of 820 active; diaphorase-coupled resazurin reduction, fluorescence, NADPH 10 uM; shares compounds with PfG6PD inh;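 active means average inhibition reaching 50% or more with the compound at 20 µM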;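 further: resorufin red fluorescence formed as diaphorase reduces resazurin using NADPH; 0% = DMSO with enzyme and 100% = DMSO without enzyme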
Diaphorase 30uM = counter-screen for P. falciparum G6PD inhibitors: diaphorase inhibitors, oxidizers; shares compounds with PfG6PD inh; Diaphorase/resazurin coupled assay, resorufin fluorescence, 30 uM NADPH; inhibition, % at 20 µM; 29% of 820 active; AID 504863;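 active means inhibition averaging 50% or more, tested at 20 µM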;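 further: 0% = DMSO with enzyme and 100% = DMSO wells lacking diaphorase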
Starred values were filed as active, the others as inactive; . = no result given.

SMILES	Diaphorase act	Diaphorase inh	G6PDH CS	HKDC1 inhibitor	PfG6PD inh	PfG6PD confirm	others
Cc1[nH]c2ccccc2c1/C=N/NC(=O)c1cccc(S(=O)(=O)Nc2cccc(C(F)(F)F)c2)c1	1	2	9	2	66*	15
CCOC(=O)c1c(C)oc2c1c1c(c3ccccc32)OCN(CCCC(=O)O)C1	.	.	.	21	28	.
COc1ccc(C(=O)OCC2CC(c3ccccc3)=NO2)cc1OC (stereo not drawn)	1	-5	9	-3	-5	.
COc1cc([N+](=O)[O-])ccc1-c1ccc(/C=N\n2cnnc2)o1	.	.	.	1	4	.
CN(Cc1nc(Cc2ccccc2F)no1)CC1(N2CCOCC2)CCCCC1	1.1	-9	17	-2	2	.
Oc1ccc(N2CCN(C(=S)NCCc3ccccc3)CC2)cc1	0.7	33	8	7	67*	11
COc1ccc(C(=O)Nc2nc3ccccc3s2)c(OC)c1	.	.	.	3	76*	13
C/C(N)=C(/C#N)C(=O)COC(=O)C1CCN(S(=O)(=O)c2cccs2)CC1	.	.	.	-3	-3	.
Cc1nc(NS(=O)(=O)c2ccccc2)sc1C(=O)NNS(=O)(=O)c1ccccc1	.	.	.	-3	-11	.
COc1cc(/C=C/C(=O)Nc2nnc(CC(C)C)s2)cc(OC)c1OC	1	0	-5	6	-3	.
COc1cc(NC2CCCCC2O)c2nc(-c3ccc(Cl)cc3)ccc2c1 (stereo not drawn)	.	.	.	23	61*	42
CN=CC1=C(O)c2ccccc2C1=O	0.9	14	5	-8	1	.
COCCCn1nnnc1SCC(=O)Nc1nc2ccccc2s1	.	.	.	-7	0	.
COc1ccc(CCNc2nc(C)c(C(C)=O)s2)cc1OC	.	.	.	-12	61*	20
COc1ccc(/C=N/Nc2cc(N(C)C)nc(N(C)C)n2)cc1	0.7	33	48	6	26	.
Cn1c(N)c(C(=O)CSc2nnc(NC3CCCCC3)s2)c(=O)n(C)c1=O	.	.	.	2	29	.
O=C(OCc1ccccc1)N1CCC2CC1c1cc(-c3cc4ccccc4o3)ccc12 (stereo not drawn)	.	.	.	.	24	.
CCOc1ccccc1CNC(=O)CCC(=O)N1Cc2ccccc2Oc2ncccc21	.	.	.	-5	-14	.
Nc1nc(SCC(=O)Nc2ccccc2Sc2ccc(Cl)cc2)n[nH]1	0.9	15	8	1	110*	77*	Diaphorase 10uM=73*;Diaphorase 30uM=54*
CC(C)c1nnc(NC(=O)c2sc3ccccc3c2Cl)s1	1	5	7	-4	64*	63*	Diaphorase 10uM=39;Diaphorase 30uM=36
CC1(OC(=O)CCc2ccccc2)C(=O)C=C2C=C(c3ccc(C#N)cc3)N(CCc3c[nH]c4ccccc34)C=C2C1=O (stereo not drawn)	.	.	.	30	79*	27
O=C(Cn1sc2ccccc2c1=O)Nc1ccccc1	.	.	.	.	122*	107*	Diaphorase 10uM=-10;Diaphorase 30uM=10
COc1cc(SC)ccc1C(=O)Nc1ccc(C)cc1	1	2	10	-10	61*	22
O=C(CSc1nc2ccccc2o1)N/N=C/c1ccc(O)c(O)c1	.	.	.	6	10	.
CN(C)CCC(=O)N1C/C(=C/c2ccccc2)C(=O)/C(=C\c2ccccc2)C1	.	.	.	12	27	.
SMILES	Diaphorase act	Diaphorase inh	G6PDH CS	HKDC1 inhibitor	PfG6PD inh	PfG6PD confirm	others
O=C1c2ccccc2C(Nc2ccc3c(c2)OCO3)N1Cc1ccco1 (stereo not drawn)	0.7	31	6	7	61*	39
CCCCC1(CO)C(=O)N(c2ccccc2)N(c2ccccc2)C1=O	.	.	.	-4	4	.
O=C(NC(=S)NNC(=O)c1cc2ccccc2cc1O)c1ccco1	0.6	41	-4	-33	-26	.
O=C(Nc1sc2c(c1C(=O)O)CCCCC2)c1ccccc1F	0.8	16	-8	-4	62*	40
O=c1cc(-c2ccccc2)oc2cc(O)c(O)c(O)c12	.	.	.	9	102*	95*	Diaphorase 10uM=94*;Diaphorase 30uM=81*
Cc1c(Cc2ccc3c(c2)OCO3)sc(NC(=O)C2CC2)c1C(N)=O	.	.	.	-5	70*	34
CCOC(=O)c1c(C)n(C)c2cc(Br)c(O)c(O)c12	.	.	.	0	68*	18
COc1cc(C(=O)NC2CC(C)CC(C)(C)C2)cc(OC)c1OC (stereo not drawn)	.	.	.	.	17	.
Cc1ccc(S(=O)(=O)NC(=O)Nc2ccc(N(C)C)cc2)cc1	.	.	.	9	73*	21
Cc1ccc2nc(-c3ccc4c(c3)OCCO4)cn2c1	.	.	.	3	109*	58*	Diaphorase 10uM=74*;Diaphorase 30uM=61*
COc1cc2c(c(OC)c1OC)-c1ccc(SC)c(=O)cc1C(NC=O)CC2 (stereo not drawn)	.	.	.	-5	24	.
Cc1nc2c(C)c(C)c(C)c(C)c2nc1C	.	.	.	0	3	.
Cc1cc(C)c(S(=O)(=O)c2cccc(Br)c2C)c(Cl)n1	.	.	.	1	69*	22
COc1ccc(OC)c2c1C(=O)C(Cl)=C(Cl)C2=O	.	.	.	24	125*	112*	Diaphorase 10uM=81*;Diaphorase 30uM=42
CC(C)n1c2ccccc2c2cc([N+](=O)[O-])ccc21	0.8	17	-2	-9	26	.
Oc1cc(CNCc2ccccc2)c(O)cc1CNCc1ccccc1	.	.	.	27	70*	49*	Diaphorase 10uM=-6;Diaphorase 30uM=-1
Cc1ccc(NC(=O)CN2C(=O)S/C(=C\c3ccc(C(=O)O)cc3)C2=O)cc1	.	.	.	-5	-8	.
CCCSc1cc(NCCOC(C)=O)c([N+](=O)[O-])c2nonc12	0.6	36	-4	7	24	.
Cc1ccc2cccc(NS(=O)(=O)c3ccccc3)c2n1	.	.	.	4	139*	105*	Diaphorase 10uM=102*;Diaphorase 30uM=80*
Cc1ccc(NC(=S)NNc2ccc([N+](=O)[O-])cc2S(=O)(=O)Nc2ccccc2C(=O)O)cc1C	0.7	27	6	7	40	.
CCN(CC)CCNC(=O)CCCCn1c(=S)[nH]c2c([nH]c3ccc(OC)cc32)c1=O	0.6	37	2	-1	64*	47*	Diaphorase 10uM=-3;Diaphorase 30uM=-8
Cc1ccc(C(=O)Nc2nnc(S(=O)(=O)N3CCCCCC3)s2)cc1	.	.	.	-1	68*	6
O=c1c2ccccc2ncn1-c1ccc(Cl)cc1	.	.	.	-3	-13	.
CCN1CCN(c2nc3ccccc3nc2NS(=O)(=O)c2ccc(NC(C)=O)cc2)CC1	.	.	.	2	-20	.
O=C(/C=C/c1ccco1)Nc1scc(-c2ccccc2)c1C(=O)O	.	.	.	5	75*	22
Cc1cccc(OCCn2c(=S)[nH]c3ccccc32)c1	0.8	24	14	-10	68*	32

Screening results deposited in PubChem BioAssay by Sanford-Burnham Center for Chemical Genomics.
